The values below come from ChEMBL document CHEMBL2331511, “Novel soluble myeloid cell leukemia sequence 1 (Mcl-1) inhibitor (E,E)-2-(benzylaminocarbonyl)-3-styrylacrylonitrile (4g) developed using a fragment-based approach” (Eur J Med Chem, 2013).

In brackets after ≈: the same amount, converted by molar mass. Activity calls are given as the source filed them. No cut-off for these calls is given here. Bounds are passed on as bounds.

Broadly, the Ki is the equilibrium dissociation constant of an inhibitor or competing ligand from its target. In general, solubility refers to the concentration that dissolves in the medium under given conditions. In general, IC50 refers to the concentration needed to halve the response being measured. Lower therefore signals greater potency.

The target in data set [1] is T1, Induced myeloid leukemia cell differentiation protein Mcl-1 (Homo sapiens, UniProt Q07820). The data set can be described thus: Binding affinity to his-tagged Mcl-1 (unknown origin) expressed in Escherichia coli BL21 (DE3) cells by ITC analysis. The procedure, abridged: (§1)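 Isothermal titration calorimetry at 25 °C in 20 mM Tris pH 8.0, 150 mM NaCl, 1% DMSO; twelve 3 μL injections of 300 μM ligand into 30 μM protein. Heats corrected against buffer-only titrations run the same way, and Kd obtained by integrating the raw data and fitting to a one-site model.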
T1 sequence (Q07820 whole entry): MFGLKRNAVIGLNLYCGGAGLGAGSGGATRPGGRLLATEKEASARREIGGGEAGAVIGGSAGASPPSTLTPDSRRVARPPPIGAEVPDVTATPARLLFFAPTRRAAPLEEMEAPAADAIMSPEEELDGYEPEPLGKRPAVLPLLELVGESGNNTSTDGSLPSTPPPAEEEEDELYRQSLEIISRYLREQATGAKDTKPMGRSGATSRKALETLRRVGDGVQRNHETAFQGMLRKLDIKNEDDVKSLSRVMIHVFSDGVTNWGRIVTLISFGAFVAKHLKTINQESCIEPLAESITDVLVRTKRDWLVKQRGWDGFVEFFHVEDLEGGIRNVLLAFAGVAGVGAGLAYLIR
A general note: In ITC the heat of successive injections is recorded.

Data set [2] addresses Bcl-2-like protein 1 (Homo sapiens, UniProt Q07817). The data set can be described thus: Binding affinity to Bcl-xL (unknown origin).
The target in data set [3] is Induced myeloid leukemia cell differentiation protein Mcl-1 (Homo sapiens, UniProt Q07820, R263A). The data set can be described thus: Binding affinity to his-tagged Mcl-1 R263A mutant (unknown origin) expressed in Escherichia coli BL21 (DE3) cells by ITC analysis. The procedure, abridged: as §1
Sequence of Induced myeloid leukemia cell differentiation protein Mcl-1 (Homo sapiens, UniProt Q07820, R263A) (Q07820 whole entry R263A): as the sequence (Q07820 whole entry) above, with R263A counted along it
Data set [4] deals with NCI-H23. The data set can be described thus: Ratio of IC50 for human HL60 cells to IC50 for human NCI-H23 cells. The data set is classed as functional.
Data set [5] is described as follows: Solubility of the compound in 9:1 ratio of water:ethanol by HPLC analysis. Format: physicochemical. To be noted: 9:1 water:ethanol.
A short description of data set [6]: Solubility of the compound in 100 % ethanol by HPLC analysis. Format: physicochemical.
Data set [7] addresses T1, Induced myeloid leukemia cell differentiation protein Mcl-1. The data set can be described thus: Binding affinity to Mcl-1 (unknown origin) by two-dimensional [15N/1H] NMR analysis.
The target in data set [8] is Apoptosis regulator Bcl-2 (Homo sapiens) (UniProt P10415). The data set can be described thus: Binding affinity to recombinant human Bcl-2.
Sequence of Apoptosis regulator Bcl-2 (Homo sapiens) (P10415 whole entry): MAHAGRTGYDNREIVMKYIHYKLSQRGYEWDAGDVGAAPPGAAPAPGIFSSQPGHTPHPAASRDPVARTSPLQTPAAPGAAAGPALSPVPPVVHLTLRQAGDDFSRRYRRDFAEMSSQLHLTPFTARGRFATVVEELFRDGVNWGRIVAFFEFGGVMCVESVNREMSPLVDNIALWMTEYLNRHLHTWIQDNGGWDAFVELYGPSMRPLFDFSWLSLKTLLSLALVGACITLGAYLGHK
Data set [9] has as its system NCI-H23. The data set can be described thus: Induction of apoptosis in human NCI-H23 cells after 48 hrs by annexin V flow cytometry. The data set is classed as functional, cell-based. The following applies: NCI-H23, 48 h. Summed up:
(§2)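 Cells exposed to graded concentrations of ligand for 48 h; percentage of apoptotic cells measured by Annexin V flow cytometry, and IC50 taken from the concentration–response.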
(In general: Flow cytometry measures light scatter and fluorescence of single cells or particles in a stream.)

The subject of data set [10] is H22. The data set can be described thus: Induction of apoptosis in mouse H22 cells after 48 hrs by annexin V flow cytometry. The following applies: H22, 48 h. The data set is classed as functional, cell-based. Summed up:
as §2

The subject of data set [11] is MCF7. The data set can be described thus: Induction of apoptosis in human MCF7 cells after 48 hrs by annexin V flow cytometry. The data set is classed as functional, cell-based. To be noted: MCF7, 48 h. The procedure, abridged:
as §2

For data set [12], the system named is HL-60. The data set can be described thus: Induction of apoptosis in human HL60 cells after 48 hrs by annexin V flow cytometry. The data set is classed as functional, cell-based. The following applies: HL-60, 48 h. The procedure, abridged:
as §2

Sequence of Bcl-2-like protein 1 (Q07817 whole entry): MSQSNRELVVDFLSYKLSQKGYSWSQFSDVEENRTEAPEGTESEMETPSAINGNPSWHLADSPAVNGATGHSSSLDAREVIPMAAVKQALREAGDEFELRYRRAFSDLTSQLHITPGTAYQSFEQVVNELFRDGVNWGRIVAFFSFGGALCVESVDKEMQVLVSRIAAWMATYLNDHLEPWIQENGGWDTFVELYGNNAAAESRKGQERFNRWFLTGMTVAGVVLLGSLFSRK

Regarding `CC(C)c1ccc(Oc2ccc3c(=C(C#N)C#N)c(=O)c4cccc2c43)cc1`, the Kd was 3.71 µM in data set [1] (read-out: Kd) and 3.72 µM in data set [1] (read-out: pKd (converted)).

Regarding `CCNC(=O)CC#N`, the Kd is 6.65 µM in [1] (read-out: Kd) and 6.61 µM in data set [1] (read-out: pKd (converted)).

Turning to `CCCNC(=O)CC#N`, the Kd in [1] (read-out: Kd) was 4.28 µM; in data set [1] (read-out: pKd (converted)), 4.27 µM.

As to `N#CC(C#N)=c1c(=O)c2cccc3c(Oc4ccc(Cl)cc4)ccc1c32`, the Kd in data set [1] (read-out: Kd) is 4.24 µM; in data set [1] (read-out: pKd (converted)), 4.27 µM.

As to `N#CC1=C2C(=NC1=O)c1cccc3cccc2c13`, the Kd in data set [1] (read-out: Kd) was 1.83 µM; in [1] (read-out: pKd (converted)), 1.82 µM.

In the case of `Cc1cc2c(C(C)C)c(O)c(O)c(C=O)c2c(O)c1-c1c(C)cc2c(C(C)C)c(O)c(O)c(C=O)c2c1O` [GOSSYPOL], the Kd in [1] (read-out: Kd) was 2.65 µM; in [1] (read-out: pKd (converted)) it was 2.63 µM.

For `CCCC(CSc1ccccc1)Nc1ccc(S(=O)(=O)NC(=O)c2ccc(N3CCN(Cc4ccccc4-c4ccc(Cl)cc4)CC3)cc2)cc1[N+](=O)[O-]` (configuration not stated), affinity in data set [2] was put at a Ki of 0.021 µM.

In the case of `NC(=O)c1ccccc1C(=O)c1ccc(Sc2ccc(Cl)cc2)c([N+](=O)[O-])c1`, in data set [2], the Ki is 0.5 µM.

Turning to `COC1=CC(c2cc3ccccc3[nH]2)=N/C1=C/c1[nH]cc(C)c1C`, the Ki in data set [2] came out at 4.69 µM.

`N#Cc1c(-c2ccc3c(c2)OCO3)cc(-c2ccccc2O)[nH]c1=O`: in data set [2], the inhibition constant Ki was 5.1 µM.

Consider `COc1ccc(Oc2ccc3c(=C(C#N)C#N)c(=O)c4cccc2c43)cc1`, for which the Kd in data set [1] (read-out: Kd) is 4.93 µM; in [1] (read-out: pKd (converted)), 4.9 µM.

As for `N#CC(C#N)=c1c(=O)c2cccc3cccc1c32`, the values for the Kd in data set [1] (read-out: Kd), in data set [1] (read-out: pKd (converted)) and in data set [3] were 52.3 µM, 52.5 µM and 51.4 µM, respectively.

Consider `N#C/C(=C\C=C\c1ccccc1)C(=O)NCc1ccccc1`, for which the “Ratio IC50” value in data set [4] was 100. In addition, the figures for the solubility in data set [5] and in data set [6] were 200 µg/mL and 4000 µg/mL (≈ 13.9 mM), respectively. The figures for the Kd in data set [1] (read-out: Kd), in data set [1] (read-out: pKd (converted)) and in [3] were 0.16 µM, 0.158 µM and 6.72 µM, respectively. Also, the result in [7] was Active. Also, the result in [8] was inactive. Moreover, the IC50 was 380 nM in data set [9], 3.2 µM in [10], 5.4 µM in data set [11] and 47.2 µM in data set [12].

Take `N#CCC(=O)NCc1ccccc1`: the Kd in data set [1] (read-out: Kd) is 1.58 µM; in data set [1] (read-out: pKd (converted)), 1.58 µM; in [3], 90.8 µM.

`O=C(Nc1cc(S(=O)(=O)c2ccc(Cl)cc2)ccc1Cl)c1cc(Cl)cc(Br)c1O` yielded a Ki in [2] of 4.1 µM.

`O=C1C(=O)c2cccc3cccc1c23` [ACENAPHTHOQUINONE]: the Kd was 325 µM in data set [1] (read-out: Kd) and 324 µM in data set [1] (read-out: pKd (converted)).

Turning to `CCC(C)(C)c1ccc(Oc2ccc3c(=C(C#N)C#N)c(=O)c4cccc2c43)cc1`, the Kd in data set [1] (read-out: Kd) and in data set [1] (read-out: pKd (converted)) was 1.45 µM each time.

In the case of `C1CSCCN1` [THIOMORPHOLINE], in [1] (read-out: Kd), the Kd was over 1000 µM.

With `N#CCC(N)=O` [CYANOACETAMIDE], the Kd was 13.5 µM in data set [1] (read-out: Kd), 13.5 µM in data set [1] (read-out: pKd (converted)) and over 1000 µM in data set [3].

Consider `CNC(=O)CC#N`, for which the Kd was 8.27 µM in data set [1] (read-out: Kd) and 8.32 µM in data set [1] (read-out: pKd (converted)).

In the case of `N#C/C(=C\c1ccccc1)C(N)=O`, the Kd in data set [1] (read-out: Kd) was 2.21 µM; in [1] (read-out: pKd (converted)), 2.19 µM.

Regarding `N#C/C(=C\C=C\c1ccccc1)C(N)=O`, the Kd in [1] (read-out: Kd) is 1.06 µM; in data set [1] (read-out: pKd (converted)), 1.07 µM; in data set [3] it was 46.2 µM.
